ALR H2O2 inh = blocks human ALR sulfhydryl oxidase activity; P55789; purified ALR, DTT oxidation, H2O2 HRP-luminol luminescence; inhibition, % (no concentration beside the values); 290,000 tested, 3.8% active;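 active means mean replicate inhibition above about 79%, with every replicate also reaching it, limit read from the data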
Target sequence (P55789 whole entry, looked up): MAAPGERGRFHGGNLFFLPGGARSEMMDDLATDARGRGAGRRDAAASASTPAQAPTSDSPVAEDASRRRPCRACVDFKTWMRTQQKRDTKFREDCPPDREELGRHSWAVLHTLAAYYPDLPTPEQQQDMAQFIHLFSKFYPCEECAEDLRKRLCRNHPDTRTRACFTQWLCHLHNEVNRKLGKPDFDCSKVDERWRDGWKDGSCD
ATG4B inhibitor = ATG4B (human) cysteine protease inhibition. Q9Y4P1. ATG4B cleavage of LC3-PLA2, NBD-HPC fluorescence, 1 h. inhibition, % at 8.33 µM. 340,000 tested, 0.51% active; in the data active means inhibition above about 40%
Calb FLC = C. albicans growth modulation with fluconazole; C. albicans CaCi-2 (fluconazole-resistant clinical isolate) + fluconazole, Alamar Blue growth, 48 h; growth inhibition, % (concentration not given with the values); 300,000 tested, 0.57% active;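 active means growth inhibition above about 58% in most replicates, limit read from the data, passing the limit was not always enough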;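 further: all wells also contain fluconazole at 8 µg/ml as a sub-toxic cotreatment; 0% = median of DMSO wells and 100% = median of geldanamycin control wells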
NALP1 inh = inhibitors of NALP1 inflammasome in yeast | S. cerevisiae NALP1/ASC/caspase-1 growth, X-gal OD620, 72 h | inhibition, % at 10 µM | 280,000 tested, 0.61% active | AID 2071; in the data active means inhibition mostly above about 24%, no sharp cut-off; inactive means mostly below about 32%
UCH37 DUB inh = inhibitors of human deubiquitinating enzyme UCH37; inhibition, % (test concentration not listed); 330,000 tested, 0.33% active; purified proteasome/UCH37, Ub-AMC cleavage fluorescence; Q9Y5K5; AID 588478;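 active means mean inhibition over replicate wells above about 20%, limit read from the data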;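 further: 0% = compound-free wells with enzyme and 100% = wells lacking proteasome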
Target sequence (Q9Y5K5 whole entry, looked up): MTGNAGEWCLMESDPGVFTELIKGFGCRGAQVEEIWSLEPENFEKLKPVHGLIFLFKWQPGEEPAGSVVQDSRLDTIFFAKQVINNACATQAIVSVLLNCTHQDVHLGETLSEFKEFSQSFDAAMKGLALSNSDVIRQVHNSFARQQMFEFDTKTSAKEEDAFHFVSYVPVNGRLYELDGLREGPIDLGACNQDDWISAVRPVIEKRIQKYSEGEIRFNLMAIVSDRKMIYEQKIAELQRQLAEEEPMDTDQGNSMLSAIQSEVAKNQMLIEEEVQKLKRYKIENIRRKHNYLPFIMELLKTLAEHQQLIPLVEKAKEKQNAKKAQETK
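Schedule: 30 min plus 25 min, room temperature / Material: human UCH37 within purified proteasomes / Technique: AMC fluorescence intensity at 355/460 nm / Buffer or medium: pH 7.4 Tris-HCl (50 mM) with ovalbumin, ATP-MgCl2, DTT / Controls: wells without proteasome as full block, compound-free enzyme plus substrate as uninhibited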
NALP3 yeast inh = inhibitors of NALP3 inflammasome in yeast; Yeast reconstituted NLRP3/ASC/caspase-1, beta-gal luminescence, 24 h; inhibition, % at 10 µM; 330,000 tested, 0.39% active; AID 2825;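 active means inhibition of 50% or more; inactive means inhibition below 50%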;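 further: plate controls were induced DMSO wells for no effect and uninduced yeast grown without galactose for full effect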
Active calls of the source: *; i = inactive; ? = inconclusive; nt = no result shown. Sampled rows, rich in hits. Any-hit rate of the full collection: about 4.8%.

SMILES | ALR H2O2 inh | ATG4B inhibitor | Calb FLC | NALP1 inh | UCH37 DUB inh | NALP3 yeast inh
CC(=NNC(=S)NCCc1ccccc1)c1ccc(O)cc1O | nt | nt | nt | nt | 5.0 | nt
O=C1CC(N2CCCN(C3CC(=O)N(c4ccc(F)cc4)C3=O)CC2)C(=O)N1c1ccc(F)cc1 (configuration not stated) | 3.3 | -4.8 | -7.1 | 39.1* | 3.1 | 25.6
O=C(N/N=C/c1cc(Br)c(O)c(Br)c1)c1cc2c(ccc3ccccc32)o1 | -9.1 | -1.7 | 109.0* | 7.1 | nt | 29.1
Cc1c(OCC(F)(F)F)ccnc1CS(=O)c1nc2ccccc2[nH]1 (configuration not stated) | 97.1* | -8.5 | 2.9 | 8.0 | -0.6 | 15.1
Cc1nn(Cc2cccc(C(=O)NN)c2)c(C)c1Cl | 96.9* | -1.0 | 2.8 | 7.2 | 0.3 | 15.1
CCn1nc(NS(=O)(=O)c2ccc([N+](=O)[O-])cc2)c2cc3ccc(C)cc3nc21 | 21.4 | -1.6 | 34.8 | 14.2 | 2.9 | 19.9
O=C(CSc1nc2ccccc2s1)Nc1ncccn1 | 98.1* | -12.8 | 0.4 | -4.9 | 3.1 | -1.6
O=C(CCl)Nc1ccc(-c2ccccc2)cc1 | nt | 4.3 | 91.6* | -22.4 | 6.1 | -8.1
Cc1ccc(C(=O)Nc2nnc(C3CCCCC3)s2)o1 | 48.9 | -4.7 | 19.7 | 17.8 | 2.2 | 17.6
Cc1cccc(NC(=O)CCC(=O)NN=Cc2ccc(O)cc2O)c1 | nt | nt | nt | nt | -10.9 | nt
Cc1ccc(S(=O)(=O)NN=Cc2ccc(C(=O)O)cc2)cc1 | nt | nt | nt | nt | 2.2 | nt
O=C(Nc1ccc2c(c1)OCCO2)Nc1ccc2c(c1)OCO2 | -2.2 | -1.8 | -12.5 | 18.2 | 1.0 | 2.6
CSc1ccc(C=NNC(=O)c2ccc(-n3cnnn3)cc2)cc1 | nt | nt | nt | nt | -32.7 | nt
CCOC(=O)c1csc(NN=C2CCc3ccccc32)n1 | nt | nt | nt | nt | 5.0 | nt
CN(C)c1ccc(CN(C(=O)c2ccco2)C2CCS(=O)(=O)C2)cc1 (configuration not stated) | 82.4* | -11.6 | -5.0 | 10.9 | 0.3 | 15.4
COC(=O)c1ccc(CSc2cc(C)c3ccccc3n2)o1 | 3.9 | -12.8 | -45.0 | 2.7 | 2.1 | -9.0
O=C(NNC(=O)c1cccs1)c1ccc(Br)o1 | 95.8* | -2.3 | nt | 24.7 | 5.8 | nt
COc1ccc(C=NNc2nc(C)cc(-c3ccccc3)n2)c(OC)c1 | nt | nt | nt | nt | -4.6 | nt
COc1ccc(C(=O)Oc2ccc(=O)n(-c3ccccc3)n2)cc1 | 97.5* | -2.9 | -7.1 | -6.8 | 8.4 | -9.3
COc1ccc(C(C)=NOCC(=O)Nc2nc3ccccc3s2)cc1 | nt | nt | nt | nt | 0.0 | nt
CCc1c(C)[nH]n(-c2nc(-c3ccccc3)cs2)c1=O | 97.3* | -7.7 | 33.9 | -10.3 | 2.0 | -19.8
CC(=O)Nc1cccc(NC(=O)CSc2nc(=O)n(CCN3CCOCC3)c3c2CCC3)c1 | 97.3* | -1.9 | 7.1 | nt | 4.1 | 14.9
Cc1cc(NS(=O)(=O)c2ccccc2)cc(Cl)c1O | 98.7* | -1.7 | 7.2 | 14.5 | 5.5 | 3.5
O=C(NN=Cc1cccc2ccccc12)c1cccs1 | nt | nt | nt | nt | 1.0 | nt
O=C(COC(=O)c1cc(-c2cccs2)nc2ccccc12)NCc1ccco1 | 8.4 | -8.8 | nt | 15.2 | -69.9 | 0.3
SMILES | ALR H2O2 inh | ATG4B inhibitor | Calb FLC | NALP1 inh | UCH37 DUB inh | NALP3 yeast inh
Cc1ccccc1NS(=O)(=O)c1cc2c(cc1C)N(C)CCO2 | 98.0* | -18.1 | 1.3 | -18.5 | 3.1 | 5.8
COc1ccc(OC)c(S(=O)(=O)N(C)CC(=O)Nc2ccc3c(c2)OCO3)c1 | -14.4 | 2.0 | -1.2 | 24.5 | -0.5 | 5.0
COc1cccc(-c2c(C(=O)NN=CC3CC=CCC3)nnn2-c2nonc2N)c1 (configuration not stated) | nt | nt | nt | nt | 3.2 | nt
CCOc1ccc2c(c1)C(C)=CC(C)(C)N2C(=O)Nc1ccccc1F | -86.2 | -6.8 | 30.9 | 42.7 | -112.4 | 10.5
Cc1c(C(=O)CN2CCSCC2)c2ccccc2n1C | -14.5 | -13.1 | -27.6 | -1.0 | 4.7 | -3.8
Cc1[nH]n(-c2ccccc2)c(=O)c1C=NNC(=O)c1ccc(O)cc1O | nt | nt | nt | nt | -94.2 | nt
O=C(Cn1cc(C(F)(F)F)ccc1=O)NN=Cc1ccc(F)cc1 | nt | nt | nt | nt | 3.8 | nt
S=c1[nH]nc(-c2ccco2)n1/N=C/c1cccc(Cl)c1Cl | 95.9* | 22.8 | ? | 47.5 | nt | 27.7
COc1ccc(-c2nc3ccccn3c2N=Cc2ccc(OC)c(OC)c2)cc1O | nt | nt | nt | nt | -242.2 | nt
O=[N+]([O-])c1cc(CSC2=NCCN2)ccc1O | nt | -1.9 | 6.7 | nt | 5.1 | nt
N#CCC(=O)Nc1ccc(C(=O)OCC(=O)N(Cc2ccccc2)C2CCS(=O)(=O)C2)cc1 (configuration not stated) | 100.0* | -10.8 | 6.9 | -1.9 | 5.0 | 13.9
CC(CCc1ccccc1)=NNC(=O)c1ccc(CN2CCOCC2)cc1 | nt | nt | nt | nt | 2.4 | nt
CC(=O)Nc1ccc(SCc2csc(C)n2)cc1 | 98.7* | -3.3 | -29.0 | 20.6 | 0.3 | 0.6
Cn1c(N)c(C(=O)CSc2nnc(-c3ccccc3F)n2C2CC2)c(=O)n(C)c1=O | -3.5 | -7.9 | 13.7 | 34.3* | 1.5 | 12.3
C#CCN(C)CCCOc1ccc(Cl)cc1Cl | 1.6 | 1.9 | -7.6 | 55.9* | 5.4 | 45.9
CCC(=NNc1ccc([N+](=O)[O-])cc1[N+](=O)[O-])c1ccc(O)cc1 | nt | nt | nt | nt | 5.6 | nt
O=C1CC(Nc2ccc(N3CCOCC3)cc2)C(=O)N1Cc1ccccc1 (configuration not stated) | 97.5* | 3.0 | 10.8 | 3.3 | 2.6 | 16.7
O=C(COC(=O)c1ccc(Br)o1)NCc1ccc(F)cc1 | -2.5 | -1.4 | nt | nt | 2.0 | 3.9
CC(C)CCNC(=S)Nc1ccccn1 | 91.2* | -4.3 | -5.7 | 19.0 | 3.1 | 29.0
Clc1ccc(C2NCCc3sccc32)cc1 (configuration not stated) | -1.7 | 5.1 | 0.0 | 19.4 | 1.6 | 9.1
O=C(/C=C/c1ccco1)NC(=S)NNC(=O)c1ccco1 | 97.9* | -11.9 | 6.9 | -8.5 | 11.9 | 19.9
CCN1CCN(CCCNC(=O)c2ccc3c(c2)N(Cc2ccccc2)CCS3)CC1 | 98.9* | -2.2 | -8.1 | 13.9 | i | 19.0

From PubChem BioAssay
